# Data reported in ChEMBL document CHEMBL1125109, “High potency dipeptide sweeteners. 1. L-aspartyl-D-phenylglycine esters” (J Med Chem, 1990).
# Test: Sweetness potency relative to 5-10% of sucrose
# Type: functional
# How it was run: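 Human taste panel: five to ten expert male panelists tasted and spat 10 mL of sweetener solution, rating sweetness potency and quality against five sucrose standards (0.04 M/1.4% to 0.35 M/12.0%). Test solution generally equivalent to 5–10% sucrose. Potency = equi-sweet sucrose concentration divided by actual sweetener concentration; mean ± 95% confidence limit. Acute oral rat toxicity tested first.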
row,SMILES,Potency
1,CC1(C)C2CC[C@](C)(C2)[C@@H]1OC(=O)[C@H](NC(=O)[C@@H](N)CC(=O)O)c1ccccc1 (stereo in doubt; 29),1200
2,CC1CCCC(C)C1OC(=O)[C@H](NC(=O)[C@@H](N)CC(=O)O)c1ccccc1 (stereo partly specified),210
3,CC(OC(=O)[C@H](NC(=O)[C@@H](N)CC(=O)O)c1ccccc1)C(C)(C)C (stereo partly specified),30
4,N[C@@H](CC(=O)O)C(=O)N[C@@H](C(=O)OC1C2CC3COC1C3C2)c1ccccc1 (stereo partly specified),80
5,CC1(C)SC(C)(C)C1OC(=O)[C@H](NC(=O)[C@@H](N)CC(=O)O)c1ccccc1,300
6,N[C@@H](CC(=O)O)C(=O)N[C@@H](C(=O)OC1CC2CCC1C2)c1ccccc1 (stereo in doubt; 26),20
7,N[C@@H](CC(=O)O)C(=O)N[C@@H](C(=O)OC1CC2CCC1C2)c1ccccc1 (stereo in doubt; 28),180
8,CC12CCC(C1)C(C)(C)C2OC(=O)[C@H](NC(=O)[C@@H](N)CC(=O)O)c1ccc(O)cc1 (stereo partly specified),420
9,COC(=O)C(NC(=O)[C@@H](N)CC(=O)O)C(=O)O[C@@H]1C(C)(C)C2CC[C@]1(C)C2 (stereo partly specified),50000
10,CC1(C)CCC(C)(C)C1OC(=O)[C@H](NC(=O)[C@@H](N)CC(=O)O)c1ccccc1,190
11,CC1CCC(C)C1OC(=O)[C@H](NC(=O)[C@@H](N)CC(=O)O)c1ccccc1 (stereo partly specified),380
12,CC1(OC(=O)[C@H](NC(=O)[C@@H](N)CC(=O)O)c2ccccc2)CC2CCC1C2 (stereo partly specified),40
13,CC12CC(O)C(C1)C(C)(C)C2OC(=O)[C@H](NC(=O)[C@@H](N)CC(=O)O)c1ccccc1 (stereo partly specified),100
14,CC1(C)C2CCC1(C)C(OC(=O)[C@H](NC(=O)[C@@H](N)CC(=O)O)c1ccccc1)C2 (stereo partly specified),0
15,CC12CCC(C1)C(C)(C)C2OC(=O)[C@H](NC(=O)[C@@H](N)CC(=O)O)c1ccccc1F (stereo partly specified),720
16,CC12CCC(O1)C(C)(C)C2COC(=O)[C@H](NC(=O)[C@@H](N)CC(=O)O)c1ccccc1 (stereo partly specified),0
